Assay results reported in ChEMBL document CHEMBL4229502, “Asperidines A-C, pyrrolidine and piperidine derivatives from the soil-derived fungus Aspergillus sclerotiorum PSU-RSPG178” (Bioorg Med Chem, 2018).
Active and inactive are the calls of the source. The rule behind the calls is not given here.

Key:
Vero = assay: Cytotoxicity against African green monkey Vero cells by GFP-based assay; type: cell-based; details: Chlorocebus sabaeus
Method in brief: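 Vero cell assay run in triplicate following a previously published method, with ellipticine as reference drug; IC50 reported.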

[1] = target: T1, 3-hydroxy-3-methylglutaryl-coenzyme A reductase (Homo sapiens) (UniProt P04035); assay: Inhibition of human HMG-CoA reductase catalytic domain at 1 uM using HMG-CoA as substrate measured every 20 secs for 10 mins relative to control
T1 sequence (whole entry): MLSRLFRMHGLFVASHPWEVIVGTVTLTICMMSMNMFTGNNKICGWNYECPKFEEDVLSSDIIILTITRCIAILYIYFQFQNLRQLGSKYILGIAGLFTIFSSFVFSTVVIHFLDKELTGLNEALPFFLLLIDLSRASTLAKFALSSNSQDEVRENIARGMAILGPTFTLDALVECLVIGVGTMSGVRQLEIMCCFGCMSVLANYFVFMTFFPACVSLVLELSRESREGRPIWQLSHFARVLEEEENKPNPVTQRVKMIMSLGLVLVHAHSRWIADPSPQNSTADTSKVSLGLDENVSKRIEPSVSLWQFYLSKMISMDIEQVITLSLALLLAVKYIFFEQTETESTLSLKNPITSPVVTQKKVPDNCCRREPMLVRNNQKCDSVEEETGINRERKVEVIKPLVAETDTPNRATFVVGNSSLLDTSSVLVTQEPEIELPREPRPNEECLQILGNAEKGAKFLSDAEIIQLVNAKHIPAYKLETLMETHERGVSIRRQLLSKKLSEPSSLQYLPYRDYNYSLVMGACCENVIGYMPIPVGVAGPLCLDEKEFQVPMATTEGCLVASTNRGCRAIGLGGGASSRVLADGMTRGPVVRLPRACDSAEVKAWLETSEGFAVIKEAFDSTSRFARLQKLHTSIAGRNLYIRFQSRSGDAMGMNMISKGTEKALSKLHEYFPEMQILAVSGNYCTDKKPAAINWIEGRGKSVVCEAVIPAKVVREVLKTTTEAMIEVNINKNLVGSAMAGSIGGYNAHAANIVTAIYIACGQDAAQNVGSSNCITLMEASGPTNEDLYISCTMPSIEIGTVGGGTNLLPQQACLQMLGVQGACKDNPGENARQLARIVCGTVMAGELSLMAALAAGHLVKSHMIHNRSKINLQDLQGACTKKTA
Method in brief: (§1)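 Cell-free kit assay: human HMGR catalytic domain added to buffer with NADPH and HMG-CoA to start the reaction at 37 °C. NADPH oxidation followed as A340 every 20 s for 10 min. Results expressed as percent inhibition of untreated control, n = 3.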

[2] = target: T1, 3-hydroxy-3-methylglutaryl-coenzyme A reductase (Homo sapiens); assay: Inhibition of human HMG-CoA reductase catalytic domain at 200 uM using HMG-CoA as substrate measured every 20 secs for 10 mins relative to control; method in brief: as §1
Caco-2 [3] = assay: Cytotoxicity against human Caco2 cells assessed as decrease in cell viability at 12.5 to 100 uM after 24 hrs by MTT assay; type: cell-based; details: caco-2, 24 h
Method in brief: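 Caco-2 cells (ATCC, passages 2–22, DMEM/F-12 with 10% FBS) were plated at 2.5 × 10^4 cells/well for 24 h, then exposed to 12.5, 25, 50, 75 and 100 µM for 24 h. After washing, cells got 5 mg/mL MTT for 4 h, crystals were dissolved in DMSO and A570 read. Viability is % of control, means ± S.E.M., n = 5.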

Caco-2 [4] = assay: Antioxidant activity in human Caco2 cells assessed as decrease in reactive oxygen species level after 24 hrs by DCFH-DA dye-based fluorescence assay; type: functional, cell-based
Method in brief: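 Caco-2 cells (ATCC, passages 2–22, DMEM/F-12 with 10% FBS) were exposed 24 h at 12.5–100 µM. They were then loaded with 10 µM DCFH-DA for 1 h at 37 °C in the dark and incubated 30 min without H2O2. Fluorescence was read at ex 495/em 527 nm. Means ± S.E.M., n = 3, vs untreated control cells.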

Caco-2 [5] = assay: Antioxidant activity in human Caco2 cells assessed as decrease in H2O2-induced reactive oxygen species level after 24 hrs by DCFH-DA dye-based fluorescence assay; type: functional, cell-based
Method in brief: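 Caco-2 cells (ATCC, passages 2–22, DMEM/F-12 with 10% FBS) were treated 24 h at 12.5–100 µM. They were loaded with 10 µM DCFH-DA for 1 h at 37 °C in the dark, then exposed to 0.5 mM H2O2 for 30 min and washed twice. Fluorescence was read at ex 495/em 527 nm. Means ± S.E.M., n = 3, vs H2O2-exposed control cells.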

[6] = target: Cystic fibrosis transmembrane conductance regulator (Homo sapiens, UniProt P13569); assay: Inhibition of CFTR-mediated forskolin-induced chloride secretion in human T84 cells after 15 mins by short-circuit current analysis; type: cell-based
Method in brief: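 T84 monolayers grown on 1 cm² porous inserts (500,000 cells/insert) until TEER > 1000 Ω·cm², then mounted in Ussing chambers. Symmetrical Krebs solution (pH 7.3, 10 mM glucose) was gassed with 95% O2/5% CO2 at 37 °C. Chloride secretion was stimulated with 20 µM forskolin, then compound added apically at varied concentrations. Short-circuit current recorded; IC50 from Hill equation.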

Row | SMILES | IC50 (Vero) [µM] | inhibition [1] [%] | Activity (Vero) | inhibition [2] | Activity (Caco-2 [3]) | Activity (Caco-2 [4]) | Activity (Caco-2 [5]) | IC50 [6] [µM] | inhibition [6]
1 | Cc1c2ccncc2c(C)c2c1[nH]c1ccccc12 [ELLIPTECINE] | 4.06 | – | – | – | – | – | – | – | –
2 | CC[C@H](C)C(=O)O[C@H]1C[C@H](O)C=C2C=C[C@H](C)[C@H](CC[C@@H](O)C[C@@H](O)CC(=O)O)[C@H]21 | – | 86 | – | – | – | – | – | – | –
3 | CCCCCCCCC[C@@H]1C[C@H](O)[C@H]2C[N@]1O[C@@H]2c1ccccc1 | – | – | Non-Toxic | inactive | Non-Toxic | Dose-dependent effect | Dose-dependent effect | 58.6 | –
4 | CCCCCCCC[C@@H]1CC[C@H](O)[C@H](Cc2ccccc2)N1C | 51.5 | – | – | 29% | Non-Toxic | Dose-dependent effect | Dose-dependent effect | – | Dose-dependent effect
